Test results published in ChEMBL document CHEMBL1131156, “Studies on selectin blockers. 7. Structure-activity relationships of sialyl Lewis X mimetics based on modified Ser-Glu dipeptides” (J Med Chem, 1998).

What was measured:
L-selectin = molecular target: T1, L-selectin (Homo sapiens, UniProt P14151); test: Inhibition of Selectin L binding
T1 sequence (P14151 whole entry): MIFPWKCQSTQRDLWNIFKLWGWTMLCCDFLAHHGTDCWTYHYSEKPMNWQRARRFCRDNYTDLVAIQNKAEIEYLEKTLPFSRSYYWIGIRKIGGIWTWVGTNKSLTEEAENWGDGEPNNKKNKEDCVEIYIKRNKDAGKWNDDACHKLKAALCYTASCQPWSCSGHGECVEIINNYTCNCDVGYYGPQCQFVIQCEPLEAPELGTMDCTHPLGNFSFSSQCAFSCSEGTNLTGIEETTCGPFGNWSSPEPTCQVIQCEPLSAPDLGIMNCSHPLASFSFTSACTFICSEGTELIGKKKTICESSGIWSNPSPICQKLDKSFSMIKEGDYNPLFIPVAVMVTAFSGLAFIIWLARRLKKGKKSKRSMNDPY
Summary of the method: (§1)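 Wells coated with sLeX pentasaccharide ceramide analogue (100 pmol/well, dried from 1:1 methanol/water), blocked with 5% BSA-1 mM CaCl2/50 mM imidazole (pH 7.2) 1 h RT. Selectin-Ig fusion was precomplexed 30 min RT with biotinylated goat F(ab')2 anti-human IgG/streptavidin-alkaline phosphatase. Compounds (DMSO stock 10 mM; […]) were incubated with complex 30 min RT, then in wells 45 min at 37 °C. Detection used p-nitrophenyl phosphate in diethanolamine, pH 9.8.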

P-selectin [1] = molecular target: T2, P-selectin (Homo sapiens, UniProt P16109); test: Inhibition of Selectin P binding; summary of the method: as §1
T2 sequence (P16109 whole entry): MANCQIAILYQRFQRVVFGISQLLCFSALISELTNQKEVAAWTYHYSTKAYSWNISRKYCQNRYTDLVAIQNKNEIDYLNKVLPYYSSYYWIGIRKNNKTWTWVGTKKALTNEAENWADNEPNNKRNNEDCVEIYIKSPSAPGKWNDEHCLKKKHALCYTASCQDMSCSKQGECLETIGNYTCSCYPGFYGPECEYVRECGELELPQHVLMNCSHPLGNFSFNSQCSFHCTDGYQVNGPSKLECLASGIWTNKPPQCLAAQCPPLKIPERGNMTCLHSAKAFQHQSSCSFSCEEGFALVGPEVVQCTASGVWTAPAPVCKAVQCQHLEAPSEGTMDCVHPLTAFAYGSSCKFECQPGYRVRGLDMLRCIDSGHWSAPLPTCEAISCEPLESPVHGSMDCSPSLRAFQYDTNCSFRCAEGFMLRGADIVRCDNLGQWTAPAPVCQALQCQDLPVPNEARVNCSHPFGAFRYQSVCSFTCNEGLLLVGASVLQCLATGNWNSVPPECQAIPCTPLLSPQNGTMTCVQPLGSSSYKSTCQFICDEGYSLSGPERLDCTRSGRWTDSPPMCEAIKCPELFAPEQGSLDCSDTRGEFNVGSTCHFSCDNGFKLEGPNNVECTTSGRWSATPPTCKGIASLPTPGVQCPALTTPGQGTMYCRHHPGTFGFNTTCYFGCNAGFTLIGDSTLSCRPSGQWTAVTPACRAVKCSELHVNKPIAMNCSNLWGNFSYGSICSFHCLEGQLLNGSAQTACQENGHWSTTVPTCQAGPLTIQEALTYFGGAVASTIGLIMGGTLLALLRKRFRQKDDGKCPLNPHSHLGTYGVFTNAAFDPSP

E-selectin = molecular target: T3, E-selectin (Homo sapiens, UniProt P16581); test: Displacement of sialyl Lewis X (sLex) from selectin E
T3 sequence (P16581 whole entry): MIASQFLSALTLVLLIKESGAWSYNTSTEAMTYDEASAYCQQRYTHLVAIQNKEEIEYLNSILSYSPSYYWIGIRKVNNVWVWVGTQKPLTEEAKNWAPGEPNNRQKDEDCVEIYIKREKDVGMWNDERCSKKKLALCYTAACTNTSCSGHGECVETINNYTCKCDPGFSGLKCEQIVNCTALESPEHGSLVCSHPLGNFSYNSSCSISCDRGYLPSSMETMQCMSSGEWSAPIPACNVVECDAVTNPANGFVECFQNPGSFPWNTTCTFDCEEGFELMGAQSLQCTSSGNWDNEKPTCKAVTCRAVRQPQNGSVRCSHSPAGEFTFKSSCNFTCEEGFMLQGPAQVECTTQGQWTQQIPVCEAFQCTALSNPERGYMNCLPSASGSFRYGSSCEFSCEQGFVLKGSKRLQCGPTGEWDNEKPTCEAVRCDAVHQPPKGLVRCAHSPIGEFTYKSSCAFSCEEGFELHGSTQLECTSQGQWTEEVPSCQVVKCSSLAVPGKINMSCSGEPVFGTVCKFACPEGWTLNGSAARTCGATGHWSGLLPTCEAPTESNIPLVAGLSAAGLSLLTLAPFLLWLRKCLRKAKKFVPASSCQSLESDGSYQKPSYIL

P-selectin [2] = molecular target: T2, P-selectin; test: The compound was tested for the concentration to inhibit 50% of Selectin P by blocking its activity; range is 250-500

Compound | IC50 (L-selectin) | IC50 (P-selectin [1]) | IC50 (E-selectin) | IC50 (P-selectin [2])
CCCCCCCCCCCCCCC(CCCCCCCCCCCCCC)C(=O)N[C@H](CO[C@H]1O[C@@H](C)[C@@H](O)[C@H](O)[C@@H]1O)C(=O)N[C@H](CCC(=O)O)C(=O)NC | 0.7 µM | 0.3 µM | > 1000 µM | 
CC(=O)N[C@H]1[C@H]([C@H](O)[C@H](O)CO)O[C@@](O[C@H]2[C@@H](O)[C@@H](CO)O[C@@H](O[C@@H]([C@H](O[C@@H]3O[C@@H](C)[C@@H](O)[C@@H](O)[C@@H]3O)[C@H](C=O)NC(C)=O)[C@H](O)CO)[C@@H]2O)(C(=O)O)C[C@@H]1O [SIALYL LEWIS X] | > 1000 µM | > 1000 µM |  | 
CCCCCCCCCCCCCCC(CCCCCCCCCCCCCC)C(=O)N[C@H](COC1OC(C)C(O)C(O)C1O)C(=O)N[C@@H](CCC(=O)OC)C(=O)NC (stereo partly specified) | > 500 µM | 37 µM | > 500 µM | 
CCCCCCCCCCCC(CCCCCCCCCCC)C(=O)N[C@H](COC1OC(C)C(O)C(O)C1O)C(=O)NC(CCC(=O)O)C(=O)NC (stereo partly specified) | 12 µM | 15 µM | 160 µM | 
CCCCCCCCCCCCCCC(CCCCCCCCCCCCCC)C(=O)N[C@@H](CO[C@H]1O[C@H](CO)[C@@H](O)[C@@H](O)[C@@H]1O)C(=O)N[C@H](CCC(=O)O)C(=O)NC (stereo in doubt; 5c) | 4.2 µM | 0.68 µM | > 1000 µM | 
CCCCCCCCCCCCCCCC(=O)N[C@H](COC1OC(C)C(O)C(O)C1O)C(=O)NC(CCC(=O)O)C(=O)NC (stereo partly specified) | 200 µM |  | > 500 µM | 250 µM
CCCCCCCCCCCCCCC(CCCCCCCCCCCCCC)C(=O)N[C@H](COC1OC(C)C(O)C(O)C1O)C(=O)NC(CCC(=O)O)C(=O)OC (stereo partly specified) | 2.4 µM | 1.6 µM | > 500 µM | 
CCCCCCCCCCCCCCC(CCCCCCCCCCCCCC)C(=O)N[C@@H](CO[C@H]1O[C@@H](C)[C@@H](O)[C@H](O)[C@@H]1O)C(=O)N[C@@H](CCC(=O)O)C(=O)NC | 1.8 µM | 0.6 µM | > 1000 µM | 
CCCCCCCCCCCCCCC(CCCCCCCCCCCCCC)C(=O)N[C@H](CO[C@H]1O[C@@H](C)[C@@H](O)[C@H](O)[C@@H]1O)C(=O)N[C@@H](CCC(=O)O)C(=O)NC | 1.6 µM | 0.3 µM | > 100 µM | 

Other lines, results leading:

IC50 (L-selectin) | IC50 (P-selectin [1]) | IC50 (E-selectin) | IC50 (P-selectin [2]) | Compound
4.4 µM | 0.38 µM | > 1000 µM |  | CCCCCCCCCCCCCCC(CCCCCCCCCCCCCC)C(=O)N[C@@H](CO[C@H]1O[C@H](CO)[C@@H](O)[C@@H](O)[C@@H]1O)C(=O)N[C@H](CCC(=O)O)C(=O)NC (stereo in doubt; 5d)
0.8 µM | 0.3 µM | > 100 µM |  | CCCCCCCCCCCCCCC(CCCCCCCCCCCCCC)C(=O)N[C@@H](CO[C@H]1O[C@@H](C)[C@@H](O)[C@H](O)[C@@H]1O)C(=O)N[C@H](CCC(=O)O)C(=O)NC
3.1 µM | 0.42 µM | 16 µM |  | CCCCCCCCCCCCCCC(CCCCCCCCCCCCCC)C(=O)N[C@@H](CO[C@H]1O[C@H](CO)[C@@H](O)[C@@H](O)[C@@H]1O)C(=O)N[C@H](CCC(=O)O)C(=O)NC (stereo in doubt; 5b)
4 µM | 0.45 µM | 3.5 µM |  | CCCCCCCCCCCCCCC(CCCCCCCCCCCCCC)C(=O)N[C@H](CO[C@H]1O[C@H](CO)[C@@H](O)[C@@H](O)[C@@H]1O)C(=O)N[C@@H](CCC(=O)O)C(=O)NC
3.8 µM | 3.6 µM | > 500 µM |  | CCCCCCCCCCCCCCC(CCCCCCCCCCCCCC)C(=O)N[C@H](COC1OC(C)C(O)C(O)C1O)C(=O)NC(CC(=O)O)C(=O)NC (stereo partly specified)
